Measurements as given in ChEMBL document CHEMBL2010765, “Structure-activity relationship (SAR) development and discovery of potent indole-based inhibitors of the hepatitis C virus (HCV) NS5B polymerase” (J Med Chem, 2012).

Key:
[1] = test system: Hepatitis C virus; experiment: Antiviral activity against HCV infected in human hepatoma cells; type: functional, organism-based, Hepacivirus hominis
[2] = test system: Hepatitis C virus; experiment: Inhibition of HCV subtype 1b NS5B Cdelta21 RNA dependent RNA polymerase expressed in Escherichia coli JM109 assessed as inhibition of [alpha32P]CTP incorporation after 1 hr by scintillation assay; parameters: species or system Hepatitis C virus subtype 1b; conditions: JM 109, 1 h
[3] = AUC (0 to 24 hrs) in rat at 10 mg/kg, po; type: ADME, organism-based; parameters: time < 24 hr, dose 10 mg/kg, route oral; conditions: plasma
[4] = target: T1, Cytochrome P450 2C9 (Homo sapiens, UniProt P11712); experiment: Inhibition of CYP2C9 co-incubated with substrate; type: ADME
T1 sequence (P11712 whole entry): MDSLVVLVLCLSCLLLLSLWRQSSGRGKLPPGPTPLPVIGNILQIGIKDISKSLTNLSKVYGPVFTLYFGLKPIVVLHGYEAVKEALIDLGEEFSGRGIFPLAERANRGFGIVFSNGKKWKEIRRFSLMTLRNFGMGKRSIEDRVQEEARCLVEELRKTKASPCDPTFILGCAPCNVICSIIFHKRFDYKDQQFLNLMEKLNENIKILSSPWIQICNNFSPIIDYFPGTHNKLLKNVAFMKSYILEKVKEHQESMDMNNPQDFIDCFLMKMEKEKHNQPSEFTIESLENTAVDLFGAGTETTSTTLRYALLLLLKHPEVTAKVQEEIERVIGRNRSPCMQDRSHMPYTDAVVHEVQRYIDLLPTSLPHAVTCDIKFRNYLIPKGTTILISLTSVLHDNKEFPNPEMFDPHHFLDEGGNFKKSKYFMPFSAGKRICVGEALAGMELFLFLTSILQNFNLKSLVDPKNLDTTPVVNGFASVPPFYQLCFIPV

[5] = target: T2, Cytochrome P450 2D6 (Homo sapiens, UniProt P10635); experiment: Inhibition of CYP2D6 preincubated prior to substrate addition; type: ADME
T2 sequence (P10635 whole entry): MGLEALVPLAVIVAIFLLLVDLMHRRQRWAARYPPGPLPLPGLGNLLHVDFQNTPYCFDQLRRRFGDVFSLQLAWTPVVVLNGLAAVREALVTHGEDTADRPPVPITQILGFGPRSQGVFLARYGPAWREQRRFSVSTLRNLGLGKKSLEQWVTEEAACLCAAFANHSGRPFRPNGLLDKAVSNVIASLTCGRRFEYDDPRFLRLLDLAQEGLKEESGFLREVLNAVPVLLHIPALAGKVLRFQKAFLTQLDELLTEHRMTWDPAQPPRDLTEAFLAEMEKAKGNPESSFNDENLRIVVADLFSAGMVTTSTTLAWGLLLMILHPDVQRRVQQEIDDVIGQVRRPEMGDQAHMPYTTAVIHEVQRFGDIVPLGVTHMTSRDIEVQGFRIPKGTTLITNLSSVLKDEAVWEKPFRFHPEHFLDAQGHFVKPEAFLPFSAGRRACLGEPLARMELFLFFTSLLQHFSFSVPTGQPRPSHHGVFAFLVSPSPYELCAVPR

[6] = target: T2, Cytochrome P450 2D6; experiment: Inhibition of CYP2D6 co-incubated with substrate; type: ADME
[7] = target: Voltage-gated inwardly rectifying potassium channel KCNH2 (Homo sapiens, UniProt Q12809); experiment: Inhibition of human ERG at 10 uM by efflux assay
Chain of Voltage-gated inwardly rectifying potassium channel KCNH2 (Q12809 whole entry): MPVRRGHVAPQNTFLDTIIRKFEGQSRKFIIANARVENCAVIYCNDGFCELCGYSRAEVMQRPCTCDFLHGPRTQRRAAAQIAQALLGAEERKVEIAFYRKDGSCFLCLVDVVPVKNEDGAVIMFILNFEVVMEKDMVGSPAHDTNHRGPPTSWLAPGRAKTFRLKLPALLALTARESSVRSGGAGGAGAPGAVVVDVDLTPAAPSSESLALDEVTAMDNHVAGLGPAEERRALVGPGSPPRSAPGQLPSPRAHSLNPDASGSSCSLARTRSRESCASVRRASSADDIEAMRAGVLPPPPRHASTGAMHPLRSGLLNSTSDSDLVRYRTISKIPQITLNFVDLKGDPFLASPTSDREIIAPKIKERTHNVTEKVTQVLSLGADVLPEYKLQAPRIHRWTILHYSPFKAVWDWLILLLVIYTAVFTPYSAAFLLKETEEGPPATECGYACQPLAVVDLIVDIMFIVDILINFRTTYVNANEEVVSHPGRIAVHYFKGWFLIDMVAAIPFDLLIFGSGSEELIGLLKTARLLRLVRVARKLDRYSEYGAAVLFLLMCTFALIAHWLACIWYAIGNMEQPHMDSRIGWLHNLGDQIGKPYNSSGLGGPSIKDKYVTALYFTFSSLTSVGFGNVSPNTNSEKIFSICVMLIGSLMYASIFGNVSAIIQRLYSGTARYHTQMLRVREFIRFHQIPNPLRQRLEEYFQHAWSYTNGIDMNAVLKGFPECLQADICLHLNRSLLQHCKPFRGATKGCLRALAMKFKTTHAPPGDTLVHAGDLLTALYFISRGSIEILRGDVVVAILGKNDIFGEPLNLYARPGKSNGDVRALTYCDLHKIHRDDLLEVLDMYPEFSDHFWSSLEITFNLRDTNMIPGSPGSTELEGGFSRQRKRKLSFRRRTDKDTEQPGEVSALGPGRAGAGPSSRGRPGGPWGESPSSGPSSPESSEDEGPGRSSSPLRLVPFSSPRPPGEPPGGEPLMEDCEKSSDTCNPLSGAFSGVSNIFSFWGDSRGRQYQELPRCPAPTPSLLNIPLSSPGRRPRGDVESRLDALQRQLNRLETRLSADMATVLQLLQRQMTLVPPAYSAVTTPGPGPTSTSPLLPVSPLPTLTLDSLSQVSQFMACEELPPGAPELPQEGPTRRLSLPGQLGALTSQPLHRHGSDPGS

[8] = Drug uptake in rat liver at 10 mg/kg, po after 6 hrs; type: ADME, organism-based; parameters: dose 10 mg/kg, route oral; conditions: read-out: Drug uptake
Summary of the method: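 Rats dosed orally at 10 mg/kg; liver tissue concentration measured 6 h after dosing, reported in ng/g.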

[9] = target: T3, Cytochrome P450 2C19 (Homo sapiens, UniProt P33261); experiment: Inhibition of CYP2C19 co-incubated with substrate; type: ADME
T3 sequence (P33261 whole entry): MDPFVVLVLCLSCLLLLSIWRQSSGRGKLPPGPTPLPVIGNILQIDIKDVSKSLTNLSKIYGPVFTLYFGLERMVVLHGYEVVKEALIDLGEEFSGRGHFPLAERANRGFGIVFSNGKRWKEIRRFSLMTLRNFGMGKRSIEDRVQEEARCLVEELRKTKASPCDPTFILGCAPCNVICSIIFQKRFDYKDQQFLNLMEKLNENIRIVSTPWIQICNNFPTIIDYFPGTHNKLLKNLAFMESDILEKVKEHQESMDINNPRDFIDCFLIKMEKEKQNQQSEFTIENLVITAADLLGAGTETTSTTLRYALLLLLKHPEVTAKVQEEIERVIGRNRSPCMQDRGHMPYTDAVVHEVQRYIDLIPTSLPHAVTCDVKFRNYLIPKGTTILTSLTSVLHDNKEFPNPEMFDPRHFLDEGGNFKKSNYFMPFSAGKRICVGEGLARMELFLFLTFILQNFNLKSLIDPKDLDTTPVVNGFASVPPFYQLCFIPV

[10] = target: T4, Cytochrome P450 3A4 (Homo sapiens, UniProt P08684); experiment: Inhibition of CYP3A4 preincubated prior to substrate addition; type: ADME
T4 sequence (P08684 whole entry): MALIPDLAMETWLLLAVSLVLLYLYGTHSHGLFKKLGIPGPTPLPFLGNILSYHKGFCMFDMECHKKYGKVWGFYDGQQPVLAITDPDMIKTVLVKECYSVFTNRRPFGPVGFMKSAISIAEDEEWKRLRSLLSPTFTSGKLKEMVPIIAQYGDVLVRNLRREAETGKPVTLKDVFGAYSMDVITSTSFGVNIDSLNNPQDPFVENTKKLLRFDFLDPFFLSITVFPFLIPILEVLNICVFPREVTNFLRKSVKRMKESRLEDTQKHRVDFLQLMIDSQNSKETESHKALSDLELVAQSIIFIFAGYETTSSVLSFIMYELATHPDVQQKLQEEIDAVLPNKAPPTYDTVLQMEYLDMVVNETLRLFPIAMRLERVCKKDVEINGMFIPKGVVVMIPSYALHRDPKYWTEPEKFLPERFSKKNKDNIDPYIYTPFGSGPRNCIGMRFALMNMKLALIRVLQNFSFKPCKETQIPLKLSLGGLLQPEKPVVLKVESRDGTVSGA

[11] = Permeability from apical to basal side of human Caco2 cells; type: ADME, cell-based; conditions: Caco-2, read-out: permeability
[12] = target: T4, Cytochrome P450 3A4; experiment: Inhibition of CYP3A4 co-incubated with substrate; type: ADME
[13] = AUC (0 to 24 hrs) in dog at 2 mg/kg, po; type: ADME, organism-based, Canis lupus familiaris; parameters: time < 24 hr, dose 2 mg/kg, route oral; conditions: plasma
[14] = Clearance in human hepatocytes assessed per million cells; type: ADME, cell-based, Hepatocyte; conditions: read-out: CLH
[15] = target: T1, Cytochrome P450 2C9; experiment: Inhibition of CYP2C9 preincubated prior to substrate addition; type: ADME
[16] = target: T3, Cytochrome P450 2C19; experiment: Inhibition of CYP2C19 preincubated prior to substrate addition; type: ADME

| EC50 [1] | IC50 [2] | AUC(0-t) at 24 h [3] | SMILES | other results |
| --- | --- | --- | --- | --- |
| 100 nM | 16 nM |  | Nc1cc(Cn2c(C(=O)O)c(-c3ccc[nH]c3=O)c3cc(OC(F)(F)F)ccc32)ccn1 |  |
| 90 nM | 6 nM | 9.1 µM·h | Cc1ccc2c(c1)c(-c1ccc[nH]c1=O)c(C(=O)NS(=O)(=O)C1CC1)n2Cc1cc(F)ccc1F |  |
| 100 nM | 9 nM |  | O=C(O)c1c(-c2ccc[nH]c2=O)c2cc(C(F)(F)F)ccc2n1Cc1ccccc1F |  |
| 150 nM | 6 nM | 72 µM·h | CCc1ccc2c(c1)c(-c1ccc[nH]c1=O)c(C(=O)NS(C)(=O)=O)n2Cc1cc(F)ccc1F |  |
| 100 nM | 750 nM |  | Nc1cc(Cn2c(C(=O)O)c(-c3ccc[nH]c3=O)c3c(Cl)c(Cl)ccc32)ccn1 |  |
| 200 nM | 10 nM | 11 µM·h | CCS(=O)(=O)NC(=O)c1c(-c2ccc[nH]c2=O)c2cc(C)ccc2n1Cc1cc(F)ccc1F |  |
| 100 nM | 330 nM |  | CC(=O)c1ccc2c(c1)c(-c1ccc[nH]c1=O)c(C(=O)O)n2Cc1ccnc(N)c1 |  |
| 100 nM | 15 nM |  | COc1ccc2c(c1)c(-c1ccc[nH]c1=O)c(C(=O)O)n2Cc1cc(F)ccc1F |  |
| 280 nM | 7 nM | 0.69 µM·h | Cc1cc2c(-c3ccc[nH]c3=O)c(C(=O)NS(=O)(=O)C3CC3)n(Cc3cc(F)ccc3F)c2cc1C(F)(F)F |  |
| 1100 nM | 8 nM |  | Cc1ccc2c(c1)c(-c1ccc[nH]c1=O)c(C(=O)O)n2Cc1cc(F)ccc1F |  |
| 100 nM | 4 nM |  | O=C(O)c1c(-c2ccc[nH]c2=O)c2cc(C(F)(F)F)ccc2n1Cc1cc(F)ccc1F |  |
| 100 nM | 9 nM |  | Cc1ccccc1Cn1c(C(=O)O)c(-c2ccc[nH]c2=O)c2cc(C(F)(F)F)ccc21 |  |
| 100 nM | 4000 nM |  | Nc1cc(Cn2c(C(=O)O)c(-c3ccc[nH]c3=O)c3c(Br)cccc32)ccn1 |  |
| 100 nM | 17 nM | < 0.1 µM·h | Nc1cc(Cn2c(C(=O)O)c(-c3ccc[nH]c3=O)c3cc(C(F)(F)F)ccc32)ccn1 |  |
| 100 nM | 16 nM |  | Cc1ccc(Cn2c(C(=O)O)c(-c3ccc[nH]c3=O)c3cc(C(F)(F)F)ccc32)c(C)c1 |  |
| > 100000 nM |  |  | O=C(O)c1c(-c2ccccc2F)c2cc(Cl)ccc2n1Cc1ccccc1 |  |
| 100 nM | 65 nM |  | Nc1cc(Cn2c(C(=O)O)c(-c3ccc[nH]c3=O)c3cc(C4CC4)ccc32)ccn1 |  |
| 100 nM | 5 nM | 0.8 µM·h | CCc1ccc2c(c1)c(-c1ccc[nH]c1=O)c(C(=O)NS(=O)(=O)C(C)C)n2Cc1cc(F)ccc1F |  |
| 100 nM | 67 nM |  | O=C(O)c1c(-c2ccc[nH]c2=O)c2cc(C(F)(F)F)ccc2n1Cc1ccc(OC(F)F)cc1 |  |
| 100 nM | 47 nM |  | Nc1cc(Cn2c(C(=O)O)c(-c3ccc[nH]c3=O)c3cc(Cl)c(Cl)cc32)ccn1 |  |
| 100 nM | 7000 nM |  | Nc1cc(Cn2c(C(=O)O)c(-c3ccc[nH]c3=O)c3cc(-c4cccc(=O)[nH]4)ccc32)ccn1 |  |
| 230 nM | 7 nM | 0.67 µM·h | O=C(NS(=O)(=O)C1CC1)c1c(-c2ccc[nH]c2=O)c2cc(CC(F)(F)F)ccc2n1Cc1cc(F)ccc1F |  |
| 20 nM | 8 nM | 14 µM·h | Cc1cc2c(-c3ccc[nH]c3=O)c(C(=O)NS(=O)(=O)C3CC3)n(Cc3cc(F)ccc3F)c2cc1F | IC50 [4]: > 20000 nM; IC50 [5]: > 20000 nM; IC50 [6]: > 20000 nM; inhibition (INH) [7]: Not Active; concentration at 6 h [8]: 5850 ng/g; IC50 [9]: > 20000 nM; IC50 [10]: > 20000 nM; Papp A→B [11]: 3.5 ×10⁻⁶ cm/s; IC50 [12]: > 20000 nM; AUC(0-t) at 24 h [13]: 8 µM·h; hepatocyte CLint [14]: < 1 µL/min/1e6 cells; IC50 [15]: > 20000 nM; IC50 [16]: > 20000 nM |
| 50 nM | 3 nM | 4.8 µM·h | O=C(NS(=O)(=O)C1CC1)c1c(-c2ccc[nH]c2=O)c2cc(C(F)(F)F)ccc2n1Cc1cc(F)ccc1F |  |
| 100 nM | 47 nM |  | Nc1cc(Cn2c(C(=O)O)c(-c3ccc[nH]c3=O)c3cc(Br)ccc32)ccn1 |  |

| EC50 [1] | IC50 [2] | AUC(0-t) at 24 h [3] | SMILES | other results |
| --- | --- | --- | --- | --- |
| 100 nM | 8 nM |  | O=C(O)c1c(-c2ccc[nH]c2=O)c2cc(CC(F)(F)F)ccc2n1Cc1cc(F)ccc1F |  |
| 490 nM | 7 nM | 22 µM·h | Cc1ccc2c(c1)c(-c1ccc[nH]c1=O)c(C(=O)NS(C)(=O)=O)n2Cc1cc(F)ccc1F |  |
| 100 nM | 150 nM |  | CC/C=C/c1ccc2c(c1)c(-c1ccc[nH]c1=O)c(C(=O)O)n2Cc1cc(F)ccc1F |  |
| 90 nM | 7 nM | 6.8 µM·h | Cc1ccc2c(c1)c(-c1ccc[nH]c1=O)c(C(=O)NS(=O)(=O)C(C)C)n2Cc1cc(F)ccc1F |  |
| 100 nM | 3 nM |  | O=C(O)c1c(-c2ccc[nH]c2=O)c2cc(Br)ccc2n1Cc1cc(F)ccc1F |  |
| 100 nM | 4 nM |  | CCc1ccc2c(c1)c(-c1ccc[nH]c1=O)c(C(=O)O)n2Cc1cc(F)ccc1F |  |
| 100 nM | 48 nM |  | C#Cc1ccc2c(c1)c(-c1ccc[nH]c1=O)c(C(=O)O)n2Cc1ccnc(N)c1 |  |
| 100 nM | 25 nM |  | COc1ccc(Cn2c(C(=O)O)c(-c3ccc[nH]c3=O)c3cc(C(F)(F)F)ccc32)cc1 |  |
| 100 nM | 1400 nM |  | CS(=O)(=O)c1ccc2c(c1)c(-c1ccc[nH]c1=O)c(C(=O)O)n2Cc1ccnc(N)c1 |  |
| 100 nM | > 20000 nM |  | Nc1cc(Cn2c(C(=O)O)c(-c3ccc[nH]c3=O)c3cc(O)ccc32)ccn1 |  |
| 100 nM | 9 nM |  | CC1(c2ccc3c(c2)c(-c2ccc[nH]c2=O)c(C(=O)O)n3Cc2cc(F)ccc2F)CC1 |  |
| 150 nM | 5 nM |  | Cc1cc2c(-c3ccc[nH]c3=O)c(C(=O)NS(=O)(=O)C3CC3)n(Cc3cc(F)ccc3F)c2cc1Cl |  |
|  | 53 nM |  | Nc1cc(Cn2c(C(=O)O)c(-c3ccc[nH]c3=O)c3cc(Cl)ccc32)ccn1 |  |
| 100 nM | 25 nM |  | O=C(O)c1c(-c2ccc[nH]c2=O)c2cc(C(F)(F)F)ccc2n1Cc1ccc(F)cc1F |  |
| 50 nM | 6 nM | 8 µM·h | CC(C)(C)c1ccc2c(c1)c(-c1ccc[nH]c1=O)c(C(=O)NS(=O)(=O)C1CC1)n2Cc1cc(F)ccc1F |  |
| 600 nM | 6 nM | 11 µM·h | CC1(c2ccc3c(c2)c(-c2ccc[nH]c2=O)c(C(=O)NS(=O)(=O)C2CC2)n3Cc2cc(F)ccc2F)CC1 |  |
| 100 nM | 24 nM |  | O=C(O)c1c(-c2ccc[nH]c2=O)c2cc(OC(F)(F)F)ccc2n1Cc1cc(F)ccc1F |  |
| 80 nM | 6 nM | 4.6 µM·h | CCc1ccc2c(c1)c(-c1ccc[nH]c1=O)c(C(=O)NS(=O)(=O)CC)n2Cc1cc(F)ccc1F |  |
| 100 nM | 5 nM |  | Cc1cccc(Cn2c(C(=O)O)c(-c3ccc[nH]c3=O)c3cc(C(F)(F)F)ccc32)c1F |  |
| 60 nM | 5 nM | 6.4 µM·h | CCc1cc2c(-c3ccc[nH]c3=O)c(C(=O)NS(=O)(=O)C3CC3)n(Cc3cc(F)ccc3F)c2cc1F |  |
| 100 nM | 8 nM |  | CC(C)(C)c1ccc2c(c1)c(-c1ccc[nH]c1=O)c(C(=O)O)n2Cc1cc(F)ccc1F |  |
| 280 nM | 7 nM |  | O=C(NS(=O)(=O)C1CC1)c1c(-c2ccc[nH]c2=O)c2cc(C(F)(F)F)c(F)cc2n1Cc1cc(F)ccc1F |  |
| 60 nM | 3 nM | 12 µM·h | CCc1ccc2c(c1)c(-c1ccc[nH]c1=O)c(C(=O)NS(=O)(=O)C1CC1)n2Cc1cc(F)ccc1F |  |
| 100 nM | 79 nM |  | CCOc1ccc2c(c1)c(-c1ccc[nH]c1=O)c(C(=O)O)n2Cc1cc(F)ccc1F |  |
| 100 nM | 7 nM |  | NC(=O)c1ccc(F)c(Cn2c(C(=O)O)c(-c3ccc[nH]c3=O)c3cc(C(F)(F)F)ccc32)c1 |  |
